Data: ChEMBL document CHEMBL1649165, “Activity profile in vitro of micafungin against Spanish clinical isolates of common and emerging species of yeasts and molds” (2009)
Converted amounts (≈) assume the structure as drawn. *1 amine or outer side, *2 acyl side, *3 side chain or, on linkers, in order; H or OH if unused. Where a SMILES comes first, the peptide text is derived from it. Bridges are numbered along the chain shown (N, C = ends). [ ]: non-standard residue; d: D form. The star is where a group is joined. pTerphenylCO(4''-OnC5H11) = CCCCCOc1ccc(-c2ccc(-c3ccc(C(=O)*)cc3)cc2)cc1; Orn(4R-OH,5R-OH) = O=C([C@H](C[C@@H](O)[C@@H](O)N[*:3])N[*:1])[*:2]; hTyr(3S-OH,4S-OH) = N[C@H](C(=O)O)[C@H](O)[C@@H](O)c1ccc(O)cc1; Pro(3S-OH,4S-Me) = C[C@H]1CN[C@H](C(=O)O)[C@H]1O; Hyp = O=C(O)[C@@H]1C[C@@H](O)CN1

Legend:
Assay type in all cases: functional
Neurospora sitophila = experiment: Antimicrobial activity against Chrysonilia sitophila by broth microdilution method
How it was run: (§1)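 Clinical mould isolates, tested by broth microdilution using the AFST-EUCAST reference method for filamentous fungi. For echinocandins, the endpoint was the minimum effective concentration: the lowest drug concentration giving aberrant hyphal growth, read with an inverted microscope.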

[1] = test system: Cryptococcus deneoformans; experiment: Antimicrobial activity against Cryptococcus neoformans var. neoformans by broth microdilution method
How it was run: (§2)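 Clinical isolates of nonfermentative yeasts, tested by broth microdilution following EUCAST recommendations. The only change from that method was a minor modification to improve growth.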

Trichosporon dermatis = experiment: Antimicrobial activity against Trichosporon dermatis by broth microdilution method; conditions: Cutaneotrichosporon dermatis
How it was run: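 Nonfermentative yeast clinical isolates (Rhodotorula, Trichosporon) tested by broth microdilution. The EUCAST yeast recommendations were followed strictly, with one minor modification to improve growth. MIC was read as the endpoint.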

Aspergillus sclerotiorum = experiment: Antimicrobial activity against Aspergillus sclerotiorum by broth microdilution method; how it was run: as §1
Aureobasidium pullulans = experiment: Antimicrobial activity against Aureobasidium pullulans by broth microdilution method
Beauveria bassiana = experiment: Antimicrobial activity against Beauveria bassiana by broth microdilution method; how it was run: as §1
Fusarium verticillioides = experiment: Antimicrobial activity against Fusarium verticillioides by broth microdilution method
How it was run: (§3)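 Filamentous fungus clinical isolates tested by the AFST-EUCAST reference broth microdilution method for moulds. For echinocandins, the endpoint was the minimum effective concentration: the lowest drug concentration giving aberrant hyphal growth, read with an inverted microscope.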

Acremonium sp. = experiment: Antimicrobial activity against Acremonium sp.by broth microdilution method; how it was run: as §1
[Candida] zeylanoides = Antimicrobial activity against Candida zeylanoides by broth microdilution method; conditions: Dujonia zeylanoides
How it was run: (§4)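 Clinical isolates from human patients, tested by broth microdilution using the AFST-EUCAST reference procedure for fermentative yeasts. The MIC was read per that reference method.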

Aspergillus = experiment: Antimicrobial activity against Aspergillus spp. by broth microdilution method; how it was run: as §1
Exophiala jeanselmei = experiment: Antimicrobial activity against Exophiala jeanselmei by broth microdilution method
Kluyveromyces marxianus = experiment: Antimicrobial activity against Candida kefyr by broth microdilution method; how it was run: as §4
Cladosporium = experiment: Antimicrobial activity against Cladosporium spp. by broth microdilution method; how it was run: as §1
Naganishia albida = experiment: Antimicrobial activity against Cryptococcus albidus by broth microdilution method; how it was run: as §2
Scytalidium hyalinum = experiment: Antimicrobial activity against Scytalidium hyalinum by broth microdilution method; conditions: Neoscytalidium hyalinum; how it was run: as §3
Fennellia nivea = experiment: Antimicrobial activity against Aspergillus niveus by broth microdilution method; how it was run: as §1
Aspergillus sydowii = experiment: Antimicrobial activity against Aspergillus sydowii by broth microdilution method; how it was run: as §1
Candida tropicalis = experiment: Antimicrobial activity against Candida tropicalis by broth microdilution method; how it was run: as §4
Saksenaea vasiformis = experiment: Antimicrobial activity against Saksenaea vasiformis by broth microdilution method; how it was run: as §3
Penicillium = experiment: Antimicrobial activity against Penicillium spp. by broth microdilution method; how it was run: as §3
Lewia infectoria = experiment: Antimicrobial activity against Alternaria infectoria by broth microdilution method; how it was run: as §1
[2] = Antimicrobial activity against Rhizopus microsporus by broth microdilution method; how it was run: as §3
[Candida] intermedia = Antimicrobial activity against Candida intermedia by broth microdilution method; conditions: Sungouiella intermedia; how it was run: as §4
[3] = test system: Kazachstania pintolopesii; experiment: Antimicrobial activity against Candida pintolopesii by broth microdilution method; conditions: Arxiozyma pintolopesii; how it was run: as §4
Torulaspora delbrueckii = experiment: Antimicrobial activity against Candida coliculosa by broth microdilution method; how it was run: as §4
Lichtheimia corymbifera = experiment: Antimicrobial activity against Mycocladus corymbiferus by broth microdilution method; how it was run: as §3
Hortaea werneckii = experiment: Antimicrobial activity against Hortaea werneckii by broth microdilution method
Saccharomyces cerevisiae = experiment: Antimicrobial activity against Saccharomyces cerevisiae by broth microdilution method
Aspergillus ustus = experiment: Antimicrobial activity against Aspergillus ustus by broth microdilution method; how it was run: as §1
[4] = test system: Meyerozyma guilliermondii; experiment: Antimicrobial activity against Candida guilliermondii by broth microdilution method; how it was run: as §4
[5] = Antimicrobial activity against Hormographiella aspergillata by broth microdilution method; conditions: Coprinopsis cinerea; how it was run: as §3
Debaryomyces hansenii = experiment: Antimicrobial activity against Candida famata by broth microdilution method; how it was run: as §4
Aspergillus niger = experiment: Antimicrobial activity against Aspergillus niger by broth microdilution method; how it was run: as §1
Yarrowia lipolytica = experiment: Antimicrobial activity against Yarrowia lipolytica by broth microdilution method
Paecilomyces lilacinus = experiment: Antimicrobial activity against Paecilomyces lilacinus by broth microdilution method; conditions: Purpureocillium lilacinum; how it was run: as §3
Exophiala dermatitidis = experiment: Antimicrobial activity against Exophiala dermatitidis by broth microdilution method
Trichosporon domesticum = experiment: Antimicrobial activity against Trichosporon mycotoxinivorans by broth microdilution method; conditions: Apiotrichum domesticum
How it was run: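 Spanish human clinical isolates were tested as nonfermentative yeasts by broth microdilution. The method strictly followed the EUCAST recommendations, with a minor modification to improve growth, and the read-out was the MIC.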

Candida parapsilosis = experiment: Antimicrobial activity against Candida parapsilosis by broth microdilution method; conditions: Lodderomyces parapsilosis; how it was run: as §4
Fusarium reticulatum = experiment: Antimicrobial activity against Fusarium reticulatum by broth microdilution method; how it was run: as §3
Papiliotrema laurentii = experiment: Antimicrobial activity against Cryptococcus laurentii by broth microdilution method; how it was run: as §2
Rhizomucor = experiment: Antimicrobial activity against Rhizomucor spp.by broth microdilution method; how it was run: as §3
Trichoderma = experiment: Antimicrobial activity against Trichoderma spp. by broth microdilution method; how it was run: as §3
Fusarium proliferatum = experiment: Antimicrobial activity against Fusarium proliferatum by broth microdilution method; how it was run: as §1
Fusarium oxysporum = experiment: Antimicrobial activity against Fusarium oxysporum by broth microdilution method; how it was run: as §1

SMILES: CCCCCOc1ccc(-c2ccc(-c3ccc(C(=O)N[C@H]4C[C@@H](O)[C@@H](O)NC(=O)[C@@H]5[C@@H](O)[C@@H](C)CN5C(=O)[C@H]([C@@H](C)O)NC(=O)[C@H]([C@H](O)[C@@H](O)c5ccc(O)cc5)NC(=O)[C@@H]5C[C@@H](O)CN5C(=O)[C@H]([C@@H](C)O)NC4=O)cc3)cc2)cc1 [ANIDULAFUNGIN] ({pTerphenylCO(4''-OnC5H11)}-[Orn(4R-OH,5R-OH)]T[Hyp][hTyr(3S-OH,4S-OH)]T[Pro(3S-OH,4S-Me)]; lactam 1-C)
- MIC50 (Neurospora sitophila): > 16 µg/mL
- MIC90 (Neurospora sitophila): > 16 µg/mL
- MIC50 [1]: > 16 µg/mL
- MIC90 [1]: > 16 µg/mL
- MIC50 (Trichosporon dermatis): > 16 µg/mL
- MIC90 (Trichosporon dermatis): > 16 µg/mL
- MIC50 (Aspergillus sclerotiorum): 0.06 µg/mL (≈ 0.0526 µM)
- MIC90 (Aspergillus sclerotiorum): 0.25 µg/mL (≈ 0.219 µM)
- MIC50 (Aureobasidium pullulans): 0.03 µg/mL (≈ 0.0263 µM)
- MIC90 (Aureobasidium pullulans): 0.06 µg/mL (≈ 0.0526 µM)
- MIC50 (Beauveria bassiana): > 16 µg/mL
- MIC90 (Beauveria bassiana): > 16 µg/mL
- MIC50 (Fusarium verticillioides): > 16 µg/mL
- MIC90 (Fusarium verticillioides): > 16 µg/mL
- MIC50 (Acremonium sp.): 0.03 µg/mL (≈ 0.0263 µM)
- MIC90 (Acremonium sp.): 0.03 µg/mL (≈ 0.0263 µM)
- MIC50 ([Candida] zeylanoides): 0.06 µg/mL (≈ 0.0526 µM)
- MIC90 ([Candida] zeylanoides): 0.25 µg/mL (≈ 0.219 µM)
- MIC50 (Aspergillus): 0.06 µg/mL (≈ 0.0526 µM)
- MIC90 (Aspergillus): 0.25 µg/mL (≈ 0.219 µM)
- MIC50 (Exophiala jeanselmei): 0.03 µg/mL (≈ 0.0263 µM)
- MIC90 (Exophiala jeanselmei): 0.06 µg/mL (≈ 0.0526 µM)
- MIC50 (Kluyveromyces marxianus): 0.03 µg/mL (≈ 0.0263 µM)
- MIC90 (Kluyveromyces marxianus): 0.03 µg/mL (≈ 0.0263 µM)
- MIC50 (Cladosporium): 0.03 µg/mL (≈ 0.0263 µM)
- MIC90 (Cladosporium): 0.06 µg/mL (≈ 0.0526 µM)
- MIC50 (Naganishia albida): > 16 µg/mL
- MIC90 (Naganishia albida): > 16 µg/mL
- MIC50 (Scytalidium hyalinum): 0.03 µg/mL (≈ 0.0263 µM)
- MIC90 (Scytalidium hyalinum): 0.06 µg/mL (≈ 0.0526 µM)
- MIC50 (Fennellia nivea): 0.06 µg/mL (≈ 0.0526 µM)
- MIC90 (Fennellia nivea): 0.25 µg/mL (≈ 0.219 µM)
- MIC50 (Aspergillus sydowii): 0.03 µg/mL (≈ 0.0263 µM)
- MIC90 (Aspergillus sydowii): 0.03 µg/mL (≈ 0.0263 µM)
- MIC50 (Candida tropicalis): 0.03 µg/mL (≈ 0.0263 µM)
- MIC90 (Candida tropicalis): 0.03 µg/mL (≈ 0.0263 µM)
- MIC50 (Saksenaea vasiformis): > 16 µg/mL
- MIC90 (Saksenaea vasiformis): > 16 µg/mL
- MIC50 (Penicillium): 0.03 µg/mL (≈ 0.0263 µM)
- MIC90 (Penicillium): 0.03 µg/mL (≈ 0.0263 µM)
- MIC50 (Lewia infectoria): 2 µg/mL (≈ 1.75 µM)
- MIC90 (Lewia infectoria): > 16 µg/mL
- MIC50 [2]: > 16 µg/mL
- MIC90 [2]: > 16 µg/mL
- MIC50 ([Candida] intermedia): 0.06 µg/mL (≈ 0.0526 µM)
- MIC90 ([Candida] intermedia): 0.25 µg/mL (≈ 0.219 µM)
- MIC50 [3]: 0.06 µg/mL (≈ 0.0526 µM)
- MIC90 [3]: 0.25 µg/mL (≈ 0.219 µM)
- MIC50 (Torulaspora delbrueckii): 0.06 µg/mL (≈ 0.0526 µM)
- MIC90 (Torulaspora delbrueckii): 0.25 µg/mL (≈ 0.219 µM)
- MIC50 (Lichtheimia corymbifera): > 16 µg/mL
- MIC90 (Lichtheimia corymbifera): > 16 µg/mL
- MIC50 (Hortaea werneckii): 0.03 µg/mL (≈ 0.0263 µM)
- MIC90 (Hortaea werneckii): 0.06 µg/mL (≈ 0.0526 µM)
- MIC50 (Saccharomyces cerevisiae): 0.12 µg/mL (≈ 0.105 µM)
- MIC90 (Saccharomyces cerevisiae): 0.25 µg/mL (≈ 0.219 µM)
- MIC50 (Aspergillus ustus): 0.06 µg/mL (≈ 0.0526 µM)
- MIC90 (Aspergillus ustus): 0.25 µg/mL (≈ 0.219 µM)
- MIC50 [4]: 1 µg/mL (≈ 0.877 µM)
- MIC90 [4]: 8 µg/mL (≈ 7.02 µM)
- MIC50 [5]: > 16 µg/mL
- MIC90 [5]: > 16 µg/mL
- MIC50 (Debaryomyces hansenii): 0.06 µg/mL (≈ 0.0526 µM)
- MIC90 (Debaryomyces hansenii): 0.25 µg/mL (≈ 0.219 µM)
- MIC50 (Aspergillus niger): 0.03 µg/mL (≈ 0.0263 µM)
- MIC90 (Aspergillus niger): 0.03 µg/mL (≈ 0.0263 µM)
- MIC50 (Yarrowia lipolytica): 0.06 µg/mL (≈ 0.0526 µM)
- MIC90 (Yarrowia lipolytica): 0.12 µg/mL (≈ 0.105 µM)
- MIC50 (Paecilomyces lilacinus): > 16 µg/mL
- MIC90 (Paecilomyces lilacinus): > 16 µg/mL
- MIC50 (Exophiala dermatitidis): 0.03 µg/mL (≈ 0.0263 µM)
- MIC90 (Exophiala dermatitidis): 0.06 µg/mL (≈ 0.0526 µM)
- MIC50 (Trichosporon domesticum): > 16 µg/mL
- MIC90 (Trichosporon domesticum): > 16 µg/mL
- MIC50 (Candida parapsilosis): 1 µg/mL (≈ 0.877 µM)
- MIC90 (Candida parapsilosis): 2 µg/mL (≈ 1.75 µM)
- MIC50 (Fusarium reticulatum): > 16 µg/mL
- MIC90 (Fusarium reticulatum): > 16 µg/mL
- MIC50 (Papiliotrema laurentii): > 16 µg/mL
- MIC90 (Papiliotrema laurentii): > 16 µg/mL
- MIC50 (Rhizomucor): > 16 µg/mL
- MIC90 (Rhizomucor): > 16 µg/mL
- MIC50 (Trichoderma): > 16 µg/mL
- MIC90 (Trichoderma): > 16 µg/mL
- MIC50 (Fusarium proliferatum): > 16 µg/mL
- MIC90 (Fusarium proliferatum): > 16 µg/mL
- MIC50 (Fusarium oxysporum): > 16 µg/mL
- MIC90 (Fusarium oxysporum): > 16 µg/mL
